{"source": "ChEMBL document CHEMBL1949580", "about": "“Multi-component synthesis and in vitro and in vivo anticancer activity of novel arylmethylene bis-isoxazolo[4,5-b]pyridine-N-oxides” (Eur J Med Chem, 2012)", "assay_type_in_all_cases": "functional, cell-based", "key": {"HeLa": {"test_system": "HeLa", "assay": "Cytotoxicity against human HeLa cells after 48 hrs by MTT assay", "procedure,_shortened": "(§1)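 Cells in medium with 10% FBS, 5% CO₂, 37 °C, seeded from a 1 × 10⁵ cells/mL suspension. Test solutions from DMSO stocks (final <1% DMSO) added after 24 h. Exposure 48 h, then MTT 2.5 mg/mL for 2 h, formazan dissolved in DMSO, read at 490 nm. IC₅₀ is 50% OD reduction versus untreated, from dose-response curves. Mean of three independent determinations.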"}, "[1]": {"assay": "Cytotoxicity against […] after 48 hrs by MTT assay", "conditions": "Mus musculus, Ehrlich", "procedure,_shortened": "as §1"}, "MCF7": {"test_system": "MCF7", "assay": "Cytotoxicity against human MCF7 cells after 48 hrs by MTT assay", "conditions": "MCF7, 48 h", "procedure,_shortened": "as §1"}}, "data": [{"molecule": "Cc1ccc(-c2c[n+]([O-])c3c(C)noc3c2C(c2ccccc2)c2c(-c3ccc(C)cc3)c[n+]([O-])c3c(C)noc23)cc1", "values": [{"measurement": "IC50", "setting": "HeLa", "result": 42, "unit": "µg/mL"}, {"measurement": "IC50", "setting": "[1]", "result": 48.4, "unit": "µg/mL"}, {"measurement": "IC50", "setting": "MCF7", "result": 44.3, "unit": "µg/mL"}]}, {"molecule": "Cc1noc2c(C(c3ccccc3)c3c(-c4ccc(Cl)cc4)c[n+]([O-])c4c(C)noc34)c(-c3ccc(Cl)cc3)c[n+]([O-])c12", "values": [{"measurement": "IC50", "setting": "HeLa", "result": 70.2, "unit": "µg/mL"}, {"measurement": "IC50", "setting": "[1]", "result": 78.3, "unit": "µg/mL"}, {"measurement": "IC50", "setting": "MCF7", "result": 79, "unit": "µg/mL"}]}, {"molecule": "Cc1ccccc1C(c1c(-c2ccccc2)c[n+]([O-])c2c(C)noc12)c1c(-c2ccccc2)c[n+]([O-])c2c(C)noc12", "values": [{"measurement": "IC50", "setting": "HeLa", "result": 62.4, "unit": "µg/mL"}, {"measurement": "IC50", "setting": "[1]", "result": 65.1, "unit": "µg/mL"}, {"measurement": "IC50", "setting": "MCF7", "result": 60.7, "unit": "µg/mL"}]}, {"molecule": "Cc1noc2c(C(c3ccccc3)c3c(-c4ccc([N+](=O)[O-])cc4)c[n+]([O-])c4c(C)noc34)c(-c3ccc([N+](=O)[O-])cc3)c[n+]([O-])c12", "values": [{"measurement": "IC50", "setting": "HeLa", "result": 80, "unit": "µg/mL"}, {"measurement": "IC50", "setting": "[1]", "result": 75.5, "unit": "µg/mL"}, {"measurement": "IC50", "setting": "MCF7", "result": 76.2, "unit": "µg/mL"}]}, {"molecule": "COc1ccc(-c2c[n+]([O-])c3c(C)noc3c2C(c2ccccc2)c2c(-c3ccc(OC)cc3)c[n+]([O-])c3c(C)noc23)cc1", "values": [{"measurement": "IC50", "setting": "HeLa", "result": 47.9, "unit": "µg/mL"}, {"measurement": "IC50", "setting": "[1]", "result": 41.7, "unit": "µg/mL"}, {"measurement": "IC50", "setting": "MCF7", "result": 46, "unit": "µg/mL"}]}]}
